High-throughput results (PubChem)
Diaph inh CS – inhibits diaphorase or chemically oxidizes, flagging diaphorase assay artifacts; diaphorase resazurin-to-resorufin fluorescence, NADH, 16 min; bacterial (C. kluyveri) enzyme, not human; 190,000 tested, 0.69% active; AID 1217; inhibition, % at 20 µM;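 active = primary screen inhibition at 20 µM above a set limit, cut at about 50% in these data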;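 note: plate controls were DMSO with full reaction for no effect and wells lacking NADH for full effect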
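material = Clostridium kluyveri diaphorase enzyme | amount = 0.14 U/mL diaphorase, enzyme working solution | schedule = incubation 16 min, room temperature | detection = fluorescence of resorufin formed from resazurin, Ex 544/Em 590 nm | benchmarks = positive control minus NADH, DMSO neutral control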
G6PDH counter – inhibits Leuconostoc G6PDH, flagging false hits in G6PDH-based assays; AID 1020; Purified L. mesenteroides G6PDH, diaphorase/resazurin coupled fluorescence, 45 min; 200,000 tested, 0.12% active; inhibition, % at 5 µM
Lmaj promast – inhibitors of Leishmania major promastigote growth | Leishmania major promastigotes, resazurin fluorescence viability | inhibition, % at 10 µM | 200,000 tested, 9% active;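 note: promastigotes grown with compound for 44 hours at 28 °C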
WT yeast gro inh – growth inhibition of WT yeast, mitochondrial fusion screen. mitochondrial fusion phenotypic screen, WT strain. inhibition, % at 10 µM. 190,000 tested, 2.1% active. AID 1362; in the data active = inhibition above about 58%; tested in S. cerevisiae
Diaphorase act – activates diaphorase or chemically reduces, flagging diaphorase assay artifacts; Diaphorase/resazurin coupled assay, resorufin fluorescence, 16 min; hits give high values; 1 = vehicle wells, 0 = NADH-free wells; activation factor at 20 µM; 190,000 tested, 0.005% active;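 active = diaphorase activity raised at least twofold by the compound at 20 µM; inactive = activation factor below 2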
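Test system: Clostridium kluyveri diaphorase, purified enzyme; input: enzyme 0.07 U/mL final; buffer or medium: 50 mM HEPES pH 7.4 with 4.542 mM MgCl2, 0.005% Tween 20; also added: 0.114 mM NADH and 0.1 mM resazurin, final amounts; schedule: 16 min enzyme reaction, ambient temperature; technique: fluorescence of resorufin, 544 nm excitation, 590 nm emission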
The depositor's hits bear a star; . = no result given. A selection: hits, their analogues and other compounds. The true share with any hit is near 11%. Cut-off read from the data, not from the text of the source, unless noted: active = inhibition above about 50%; inactive = the rest.

SMILES | Diaph inh CS | G6PDH counter | Lmaj promast | WT yeast gro inh | Diaphorase act
O=C(Cn1cnc2ccc(Cl)cc2c1=O)c1cccs1 | -6.5 | -0.9 | -5.2 | -6.7 | 1.1
Cc1ccc(N(Cc2ccc(C(=O)NCCSc3ccccn3)cc2)S(C)(=O)=O)cc1C | 29.5 | -15.6 | 67.5* | -16.6 | 0.7
Cc1ccc(S(=O)(=O)N2CCN(C(C(=O)Nc3ccc(F)cc3)c3ccccc3)CC2)cc1 (centres undefined) | 27.1 | -11.3 | 19.7 | 13.8 | 0.7
O=[N+]([O-])c1ccc(S(=O)(=O)CC(CN2CCOCC2)N2CCOCC2)cc1 (centres undefined) | -9.9 | 7.3 | 6.4 | -5.8 | 1.1
Cn1c(NCc2ccc(Cl)cc2)nc2ccccc21 | -7.2 | 6.4 | 31.4 | 6.8 | 1.1
O=C(Oc1c(Br)cc(C(=S)N2CCOCC2)cc1Br)c1ccc(Cl)cc1 | 4.1 | 4.6 | -7.7 | 11.4 | 1
CC(=O)Nc1ccc(SCC(=O)c2cc(C)n(-c3ccccc3)c2C)cc1 | 17.8 | -13.2 | 8.5 | 3.1 | 0.8
COc1ccc(Cc2nnc(N/N=C/c3ccc(O)cc3)[nH]c2=O)cc1OC | 22.4 | -27.4 | 97.6* | -5.9 | 0.8
O=C(Nc1ccc(OC(F)(F)F)cc1)C1CCCN(S(=O)(=O)c2cccnc2)C1 (centres undefined) | 22.4 | 15.3 | 18.3 | -26.3 | 0.8
NNc1nc2ccc(F)cc2s1 | 10.6 | 12.4 | 96.4* | 64.7* | 0.9
CN(C(=O)CCc1nc(-c2ccccc2F)no1)c1ccccc1 | 14.0 | 3.3 | 2.0 | 20.4 | 0.9
COc1ccc(C2CC(=O)c3c(ccc4ccccc34)N2)cc1OC (centres undefined) | 28.1 | -3.1 | 99.7* | 20.1 | 0.7
CN1CCN(C(=O)c2cnn3c2NC(c2ccccc2)CC3C(F)(F)F)CC1 (centres undefined) | 5.7 | 13.2 | 3.0 | 5.3 | 0.9
Cc1cccc(C)c1OCCOC(=O)c1n[nH]c2ccccc12 | 22.2 | 0.1 | 10.5 | 67.4* | 0.8
CCNc1cc(N2CCN(S(=O)(=O)c3ccc4c(c3)CCCC4)CC2)ccc1[N+](=O)[O-] | 17.8 | -1.7 | -1.9 | 8.1 | 0.8
Cc1ccc(C)c(N2CCN(C(=S)Nc3ccc4nc(N5CCN(C)CC5)cc(C)c4c3)CC2)c1 | -24.1 | 2.4 | 13.7 | 71.8* | 1.2
CCOC(=O)c1c(-c2cccs2)csc1NC(C)=O | 10.7 | 2.7 | -7.2 | 9.8 | 0.9
N#CC1=C(N)C(C#N)(C#N)C(c2cccnc2)C2CC(c3ccccc3)CC=C12 (centres undefined) | 31.1 | 9.8 | 55.3* | 16.4 | 0.7
C/C(Cn1nnc([N+](=O)[O-])n1)=N\NC(=O)c1ccccc1 | 19.1 | 6.3 | 84.1* | 5.7 | 0.8
CCC1CCCCN1Cc1ccc(CNS(=O)(=O)c2ccc3c(c2)oc(=O)n3C)o1 (centres undefined) | 12.8 | 6.7 | 97.6* | -5.6 | 0.9
C=CCOc1c(Br)cc(/C=N/Nc2ccc(C(=O)O)cc2)cc1OCC | 15.1 | 1.3 | -14.1 | 63.0* | 0.8
Fc1ccc(Nc2c(-c3ccco3)nc3ccccn23)cc1 | 0.1 | 10.3 | 66.5* | 15.1 | 1
O=C(C1CC1)N(Cc1ccco1)c1nc(-c2ccccc2)cs1 | 23.6 | 11.6 | 57.8* | 35.8 | 0.8
COc1ccc(OC)c(Nc2nc(N)nc(CSc3nnc(-c4ccncc4)o3)n2)c1 | 10.2 | 2.2 | -2.9 | -11.9 | 0.9
SC(COCc1ccccc1)CN1CCN(Cc2ccc3c(c2)OCO3)CC1 (centres undefined) | 22.3 | -13.6 | 57.8* | 16.9 | 0.8
SMILES | Diaph inh CS | G6PDH counter | Lmaj promast | WT yeast gro inh | Diaphorase act
Cc1nn(-c2ccc(F)cc2)c2c1cc(C#N)c1nc3ccccc3n12 | 1.3 | -3.1 | -2.1 | 12.0 | 1
COc1ccccc1N(C)S(=O)(=O)c1ccc(C(=O)OCC(=O)c2c[nH]c3ccccc23)cc1 | 19.9 | 9.9 | 100.1* | 2.5 | 0.8
O=C(Nc1cc(C(F)(F)F)ccc1Cl)C(NCc1ccccc1)c1ccccc1 (centres undefined) | 18.8 | 1.0 | 92.4* | 30.6 | 0.8
Cc1ccc(CNC(=O)CSc2nc3ccccc3c3nc(C)nn23)cc1 | 14.0 | 1.9 | 5.0 | -3.6 | 0.9
N#CC(c1ccccc1)c1ccc2c(C(F)(F)F)cc(C(F)(F)F)nc2n1 (centres undefined) | 5.5 | -2.1 | -3.1 | 73.9* | 0.9
Cc1nc2ccccc2n1S(=O)(=O)c1ccc(Br)cc1 | 12.4 | -1.9 | 69.8* | 2.4 | 0.9
CC1CN(C(=O)/C=C/c2ccccc2[N+](=O)[O-])CC(C)O1 (centres undefined) | 9.7 | 23.1 | -3.1 | -8.8 | 0.9
O=C(c1ccc([N+](=O)[O-])cc1)N(Cc1ccc(Br)cc1)N1C(=O)CCCC1=O | -3.5 | 11.8 | 2.4 | 21.6 | 1
COC(=O)C(CCSC)NC(=O)c1cc2c(n(-c3ccccc3)c1=O)CC(C)(C)CC2=O (centres undefined) | 5.8 | 4.6 | 83.7* | 17.1 | 0.9
COc1ccc(-n2nc([N+](=O)[O-])c(=NCCCN3CCCC3=O)n2O)cc1 | 3.1 | 8.7 | 37.5 | -15.2 | 1
COC(=O)c1ccc(S(=O)(=O)N2CCCCCC2)cc1 | 15.7 | -0.2 | -7.4 | -4.8 | 0.8
CCCC(NC(=S)NCC1CCCO1)C12CC3CC(CC(C3)C1)C2 (centres undefined) | 14.6 | 7.1 | 33.1 | 79.0* | 0.9
O=C(Nc1nc(-c2ccccn2)cs1)c1cc2ccccc2o1 | 7.4 | 19.9 | 100.1* | 9.3 | 0.9
CC1(C)CC(=O)c2cc(C(=O)O)c(=O)n(-c3ccccc3)c2C1 | -1.6 | -0.1 | -2.9 | 17.7 | 1
Cc1cc(C)cc(NC(=O)C(OC(=O)c2sccc2C)c2ccccc2)c1 (centres undefined) | 11.5 | 8.1 | 47.8 | 2.8 | 0.9
CCN1CCN(c2ncnc3c2c(-c2ccccc2)cn3-c2ccc(F)cc2)CC1 | 1.3 | 11.3 | 86.2* | 26.0 | 1
CCOc1cc(N2CCOCC2)c(OCC)cc1NC(=O)COC(=O)c1cc(C)cc(C)c1 | 10.0 | -28.4 | 8.8 | 12.0 | 0.9
Cc1ccc(OCC(=O)Nc2ccc(C)c(S(=O)(=O)N3CCCCCC3)c2)c([N+](=O)[O-])n1 | 30.0 | 2.9 | 63.5* | 18.9 | 0.7
COc1ccccc1N(C)S(=O)(=O)c1ccc(C(=O)OCC(=O)N(C)c2ccccc2)cc1 | 14.5 | 0.3 | 96.5* | 9.4 | 0.9
COc1ccc2nc(NC(=O)CCc3nc(-c4ccccc4F)no3)sc2c1 | 9.0 | 4.5 | -2.1 | -44.7 | 0.9
COCCn1c(-c2ccccc2)csc1=Nc1cccnc1 | 10.2 | 3.9 | 4.6 | 4.1 | 0.9
S=c1[nH]nc(-c2ccco2)n1/N=C/c1ccc(Cl)c(Cl)c1 | 25.1 | -28.2 | -7.3 | 75.9* | 0.7
CC(C)Cn1c(Br)nc2c1c(=O)n(CCC#N)c(=O)n2C | 3.2 | 8.7 | 2.6 | -6.3 | 1
CC(=O)Sc1nc(-c2ccccc2)[nH]c1S(=O)(=O)c1ccc(C)cc1 | 36.5 | 14.6 | -6.8 | 1.1 | 0.6
CCC(=O)Nc1ccc(C(=O)N/N=C/c2cc(Br)c(OC)cc2OC)cc1 | 3.8 | -3.6 | 21.4 | 7.9 | 1
